From PMC10585311 (Saudi Pharmaceutical Journal : SPJ, 2023)

Tests used:
S. typhi = assay: Disc diffusion antibacterial screening; assay type: cell-based, Salmonella typhi; conditions: S. typhi (G–ve)
How it was run: (§1)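 Disc diffusion on standard nutrient agar as the basal medium. Values are from triplicate experiments. Significance was set at p < 0.05.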

E. coli = assay: Disc diffusion antibacterial screening; assay type: cell-based, Escherichia coli; conditions: E. coli (G–ve)
How it was run: as §1

P. aeruginosa = assay: Disc diffusion antibacterial screening; assay type: cell-based, Pseudomonas aeruginosa; conditions: P. aeruginosa (G–ve)
How it was run: as §1

B. subtilis = assay: Disc diffusion antibacterial screening; assay type: cell-based, Bacillus subtilis; conditions: B. subtilis (G + ve)
How it was run: as §1

S. aureus = assay: Disc diffusion antibacterial screening; assay type: cell-based; conditions: S. aureus (G + ve)
How it was run: as §1

tested bacteria = assay: Disc diffusion antibacterial screening, overall statements; assay type: cell-based
How it was run: as §1

Aspergillus niger = assay: Mycelial growth inhibition, poisoned food technique; assay type: cell-based; conditions: in DMSO (20 μg/μL)
Aspergillus flavus = assay: as above; assay type: cell-based; conditions: in DMSO (20 μg/μL)
brine shrimp nauplii = assay: Brine shrimp lethality assay; assay type: in vivo; conditions: for percentage of dead shrimp (deaths): after 24 and 48 h
How it was run: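 Brine shrimp lethality assay. Test compounds were dissolved in DMSO and made up at four levels. Each vial held 5 mL NaCl solution and one of four sample levels (A–D: 4, 8, 16, 32). Each vial received 10 nauplii, with triplicate vials per level. Mortality was scored at each level and averaged as percent.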

B. cereus = assay: Disc diffusion antibacterial screening; assay type: cell-based, Bacillus cereus
How it was run: as §1

CC[C@H]1OC(=O)[C@H](C)[C@@H](O[C@H]2C[C@@](C)(OC)[C@@H](O)[C@H](C)O2)[C@H](C)[C@@H](O[C@@H]2O[C@H](C)C[C@H](N(C)C)[C@H]2O)[C@](C)(O)C[C@@H](C)CN(C)[C@H](C)[C@@H](O)[C@]1(C)O [Azithromycin, reference compound]
Diameter of Inhibition Zones (S. typhi): **19 ± 0.5 mm | Diameter of Inhibition Zones (E. coli): **17 ± 0.4 mm | Diameter of Inhibition Zones (P. aeruginosa): **17 ± 0.5 mm | Diameter of Inhibition Zones (B. subtilis): **19 ± 0.6 mm | Diameter of Inhibition Zones (S. aureus): **18 ± 0.5 mm

CO[C@H]1O[C@H](CO)[C@@H](O)[C@H](O)[C@H]1O [Compound 1, methyl α-D-glucopyranoside, reference compound]
antibacterial activity (tested bacteria; all tested bacteria): did not show any antibacterial activity

CO[C@H]1O[C@H](COC(c2ccccc2)(c2ccccc2)c2ccccc2)[C@@H](O)[C@H](O)[C@H]1O [Compound 2, Methyl 6-O-(triphenylmethyl)-α-D-glucopyranoside]
Percent inhibition of fungal mycelial growth (Aspergillus niger): 36.43% | Diameter of Inhibition Zones (E. coli): 9 ± 0.2 mm | Percent inhibition of fungal mycelial growth (Aspergillus flavus): 33.33% | Diameter of Inhibition Zones (P. aeruginosa): 9 ± 0.1 mm | Diameter of Inhibition Zones (B. subtilis): 8 ± 0.5 mm | percentage of dead shrimp (deaths) (brine shrimp nauplii): 32.11%

CCCCCCCCCCCCCC(=O)O[C@@H]1[C@@H](OC(=O)CCCCCCCCCCCCC)[C@@H](OC)O[C@H](COC(c2ccccc2)(c2ccccc2)c2ccccc2)[C@H]1OC(=O)CCCCCCCCCCCCC [Compound 4, Methyl 2,3,4-tri-O-myristoyl-6-O-(triphenylmethyl)-α-D-glucopyranoside]
Percent inhibition of fungal mycelial growth (Aspergillus niger): 31.92% | Diameter of Inhibition Zones (S. typhi): 9 ± 0.5 mm | Diameter of Inhibition Zones (P. aeruginosa): 8 ± 0.2 mm | Diameter of Inhibition Zones (B. subtilis): 10 ± 0.3 mm | percentage of dead shrimp (deaths) (brine shrimp nauplii): 47.64%

CO[C@H]1O[C@H](COC(c2ccccc2)(c2ccccc2)c2ccccc2)[C@@H](OC(=O)c2ccc(C(C)(C)C)cc2)[C@H](OC(=O)c2ccc(C(C)(C)C)cc2)[C@H]1OC(=O)c1ccc(C(C)(C)C)cc1 [Compound 5, Methyl 2,3,4-tri-O-(4-t-butylbenzoyl)-6-O-(triphenylmethyl)-α-D-glucopyranoside]
Diameter of Inhibition Zones (S. typhi): 10 ± 0.4 mm | Diameter of Inhibition Zones (E. coli): *15 ± 0.2 mm | Percent inhibition of fungal mycelial growth (Aspergillus flavus): *59.54 ± 0.14% | Diameter of Inhibition Zones (S. aureus): *17 ± 0.1 mm | zone of inhibition (B. cereus): 17 ± 0.1 mm | percentage of dead shrimp (deaths) (brine shrimp nauplii): 48.21%

COc1ccc(C(=O)OC[C@H]2O[C@H](OC)[C@H](O)[C@@H](O)[C@@H]2O)cc1 [Compound 7, Methyl 6-O-(4-methoxybenzoyl)-α-D-glucopyranoside]
Percent inhibition of fungal mycelial growth (Aspergillus niger): 48.40 ± 0.22% | Diameter of Inhibition Zones (E. coli): 9 ± 0.4 mm | Percent inhibition of fungal mycelial growth (Aspergillus flavus): 35.38 ± 0.32% | Diameter of Inhibition Zones (B. subtilis): *12 ± 0.2 mm | Diameter of Inhibition Zones (S. aureus): 10 ± 0.1 mm

CCCCCCCCCCCC(=O)O[C@@H]1[C@@H](OC(=O)CCCCCCCCCCC)[C@@H](OC)O[C@H](COC(=O)c2ccc(OC)cc2)[C@H]1OC(=O)CCCCCCCCCCC [Compound 8, Methyl 2,3,4-tri-O-lauroyl-6-O-(4-methoxybenzoyl)-α-D-glucopyranoside]
Percent inhibition of fungal mycelial growth (Aspergillus niger): *66.41 ± 0.37% | Diameter of Inhibition Zones (E. coli): 10 ± 0.1 mm | Percent inhibition of fungal mycelial growth (Aspergillus flavus): *63.31 ± 0.51% | Diameter of Inhibition Zones (B. subtilis): 9 ± 0.3 mm | Diameter of Inhibition Zones (S. aureus): 11 ± 0.2 mm | toxicity to brine shrimp (brine shrimp nauplii): less toxic

C[C@@H]1[C@H](O)[C@@H](C)/C=C/C=C/CC/C=C/C=C/C=C/C=C/C(O[C@H]2O[C@H](C)[C@@H](O)[C@H](N)[C@@H]2O)CC2O[C@](O)(CC(O)C(O)CCC(O)CC(O)CC(O)CC(=O)O[C@H]1C)CC(O)C2C(=O)O (stereo partly drawn) [Nystatin, reference compound]
Percent inhibition of fungal mycelial growth (Aspergillus niger): **66.40 ± 0.05% | Percent inhibition of fungal mycelial growth (Aspergillus flavus): **63.10 ± 0.09%

Methyl 2,3,4-tri-O-lauryl-6-O-(triphenylmethyl)-α-D-glucopyranoside [Compound 3]
inhibitory activity (tested bacteria; tested gram-positive bacteria): did not show any inhibitory activity | Percent inhibition of fungal mycelial growth (Aspergillus niger): 46.62% | Diameter of Inhibition Zones (S. typhi): 10 ± 0.1 mm | Percent inhibition of fungal mycelial growth (Aspergillus flavus): 41.30% | Diameter of Inhibition Zones (P. aeruginosa): *12 ± 0.3 mm | toxicity to brine shrimp (brine shrimp nauplii): less toxic
